What is called IC50 is the concentration needed to halve the response being measured. Read a high IC50 as weaker potency.

The structures appear in SMILES notation.

The values below come from ChEMBL document CHEMBL1152476, “Synthesis and in vitro cytotoxicity of 9-anilinoacridines bearing N-mustard residue on both anilino and acridine rings” (Eur J Med Chem, 2009).

In data set [1] the test system is CCRF-CEM. Description: Cytotoxicity against human CCRF-CEM cells after 72 hrs by XTT-tetrazolium assay. In kind it is functional, cell-based. The method, boiled down:
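CCRF-CEM human T-cell acute lymphocytic leukemia cells exposed for 72 h to six or seven concentrations per compound. Phenazine methosulfate–XTT was then added for 6 h at 37 °C, and absorbance was read at 450 and 630 nm. IC50 was derived from the dose–effect relationship by median–effect plot analysis.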
A general note: Tetrazolium assays rely on reduction of a dye to a coloured formazan, in cell work by metabolically active cells.

For data set [2], the system named is CCRF-CEM. Description: Ratio of AHMA IC50 to compound IC50 against human CCRF-CEM cells. It counts as functional. The method, boiled down:
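Ratio of AHMA IC50 to test compound IC50, both from the same 72 h CCRF-CEM XTT assay. Six or seven concentrations per drug were tested, and each IC50 came from a median–effect analysis of the dose–effect relationship.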

The test system of data set [3] is CCRF-CEM. Briefly: Antitumor activity in human CCRF-CEM cells xenografted mouse at 2 mg/kg, iv qd for 3 days. Details: dose 2 mg/kg. In kind it is functional, organism-based. The procedure, abridged: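 Mice received intravenous injection at 2 mg/kg, once daily ×3 (QD×3), in a DMSO/Tween 80/normal saline vehicle.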
On the technique in general: A xenograft is tissue or cells of one species grown in another, often human tumour cells in immunodeficient mice.

A short description of data set [4]: Solubility in dimethyl sulfoxide. In kind it is physicochemical.
The nature of data set [5]: Solubility in Tween 80. It counts as physicochemical.
Data set [6] can be described thus: Solubility in normal saline. In kind it is physicochemical. Conditions: buffer.

Molecule `ClCCN(CCCl)CCOc1ccc(Nc2c3ccccc3nc3c(OCCN(CCCl)CCCl)cccc23)cc1` came in with an IC50 in the data set on CCRF-CEM [1] of 14.2 nM. Besides, in the data set on CCRF-CEM [2], the “Ratio IC50” value was 30. Besides, the Activity result in the data set with CCRF-CEM [3] is “Toxic”. Moreover, the solubility result in data set [4], in data set [5] and in data set [6] was “Insoluble” throughout.

`ClCCN(CCCl)CCCCOc1ccc(Nc2c3ccccc3nc3ccccc23)cc1` returned a concentration for half-maximal inhibition (IC50) in the data set on CCRF-CEM [1] of 56 nM. The “Ratio IC50” value in the data set with CCRF-CEM [2] came out at 30. Also, in the data set on CCRF-CEM [3], the Activity result is “Toxic”. The solubility entry in data set [4], in data set [5] and in data set [6] was “Insoluble” in each case.

Consider `ClCCN(CCCl)CCCCOc1cccc2c(Nc3ccc(OCCN(CCCl)CCCl)cc3)c3ccccc3nc12`, for which 1.3 nM corresponded to half-maximal inhibition in the data set on CCRF-CEM [1] (IC50). In the data set on CCRF-CEM [2], the “Ratio IC50” value came to 30. Besides, the Activity result in the data set on CCRF-CEM [3] is “Toxic”. Moreover, the solubility entry in data set [4], in data set [5] and in data set [6] was “Insoluble” throughout.

Consider `COc1cc(N)cc(Nc2c3ccccc3nc3c(OCCCCN(CCCl)CCCl)cccc23)c1`, for which, in the data set with CCRF-CEM [2], the “Ratio IC50” value stood at 30. For the same molecule, the Activity result with CCRF-CEM [3] is “Toxic”. Moreover, the solubility entry in data set [4], in data set [5] and in data set [6] was “Insoluble” throughout.

As for `ClCCN(CCCl)CCCCOc1cccc(Nc2c3ccccc3nc3ccccc23)c1`, it took 392 nM to reach half-maximal inhibition with CCRF-CEM [1] (IC50). The “Ratio IC50” value in the data set with CCRF-CEM [2] amounted to 30. In addition, the Activity entry with CCRF-CEM [3] was “Toxic”. In addition, the solubility entry in data set [4], in data set [5] and in data set [6] was “Insoluble” throughout.

For `ClCCN(CCCl)CCOc1ccc(Nc2c3ccccc3nc3ccccc23)cc1`, the “Ratio IC50” value in the data set on CCRF-CEM [2] turned out to be 30. Further, in the data set on CCRF-CEM [3], the Activity entry is “Toxic”. For the same molecule, the solubility result in data set [4], in data set [5] and in data set [6] was “Insoluble” throughout.

In the data set with CCRF-CEM [1], `ClCCN(CCCl)CCCCOc1cccc(Nc2c3ccccc3nc3c(OCCN(CCCl)CCCl)cccc23)c1` registered a 50% inhibitory concentration (IC50) of 6 nM. Also, in the data set with CCRF-CEM [2], the “Ratio IC50” value is 30. Also, the Activity entry in the data set with CCRF-CEM [3] was “Toxic”. Further, the solubility result in data set [4], in data set [5] and in data set [6] was “Insoluble” in each case.

For the molecule `CC(=O)O[C@H]1C(=O)[C@@]2(C)[C@H]([C@H](OC(=O)c3ccccc3)[C@]3(O)C[C@H](OC(=O)[C@H](O)[C@@H](NC(=O)c4ccccc4)c4ccccc4)C(C)=C1C3(C)C)[C@]1(OC(C)=O)CO[C@@H]1C[C@@H]2O`, the Activity entry with CCRF-CEM [3] was “Toxic”.

With `ClCCN(CCCl)CCCCOc1ccc(Nc2c3ccccc3nc3c(OCCN(CCCl)CCCl)cccc23)cc1`, the half-inhibitory concentration (IC50) in the data set with CCRF-CEM [1] turned out to be 21 nM. The “Ratio IC50” value in the data set on CCRF-CEM [2] is reported as 30. Moreover, the Activity entry with CCRF-CEM [3] is “Toxic”. Moreover, the solubility result in data set [4], in data set [5] and in data set [6] was “Insoluble” throughout.

Turning to `ClCCN(CCCl)CCOc1cccc(Nc2c3ccccc3nc3ccccc23)c1`, the midpoint of inhibition in the data set on CCRF-CEM [1], the IC50, lay at 86 nM. Further, the “Ratio IC50” value with CCRF-CEM [2] stood at 30. In the data set on CCRF-CEM [3], the Activity result is “Toxic”. The solubility entry in data set [4], in data set [5] and in data set [6] was “Insoluble” each time.

As for `COc1cc(N)cc(Nc2c3ccccc3nc3c(OCCN(CCCl)CCCl)cccc23)c1`, in the data set with CCRF-CEM [1], half-maximal inhibition (IC50) was put at 6.7 nM. Moreover, the “Ratio IC50” value with CCRF-CEM [2] was 30. In addition, the Activity result in the data set with CCRF-CEM [3] was “Toxic”. Besides, the solubility result in data set [4], in data set [5] and in data set [6] was “Insoluble” each time.

Turning to `ClCCN(CCCl)CCOc1cccc(Nc2c3ccccc3nc3c(OCCN(CCCl)CCCl)cccc23)c1`, the midpoint of inhibition in the data set with CCRF-CEM [1], the IC50, lay at 17 nM. Besides, in the data set on CCRF-CEM [2], the “Ratio IC50” value is 30. Besides, the Activity entry in the data set on CCRF-CEM [3] is “Toxic”. Further, the solubility result in data set [4], in data set [5] and in data set [6] was “Insoluble” each time.
